ChEMBL document CHEMBL4257478, “Design, synthesis and evaluation of (R)-3-(7-(methyl(7H-pyrrolo[2,3-d]pyrimidin-4-yl)amino)-5-azaspiro[2.4]heptan-5-yl)-3-oxopropanenitrile as a JAK1-selective inhibitor” (Medchemcomm, 2018)

Legend:
[1] = target: T1, Tyrosine-protein kinase JAK1 (Homo sapiens, UniProt P23458); assay: Inhibition of human JAK1 using GEEPLYWSFPAKKK as substrate after 40 mins in presence of [gamma-33P-ATP] by scintillation counting method
[2] = target: Tyrosine-protein kinase JAK2 (Homo sapiens, UniProt O60674); assay: Inhibition of human JAK2 using KTFCGTPEYLAPEVRREPRILSEEEQEMFRDFDYIADWC as substrate after 40 mins in presence of [gamma-33P-ATP] by scintillation counting method
Chain of Tyrosine-protein kinase JAK2 (O60674 whole entry): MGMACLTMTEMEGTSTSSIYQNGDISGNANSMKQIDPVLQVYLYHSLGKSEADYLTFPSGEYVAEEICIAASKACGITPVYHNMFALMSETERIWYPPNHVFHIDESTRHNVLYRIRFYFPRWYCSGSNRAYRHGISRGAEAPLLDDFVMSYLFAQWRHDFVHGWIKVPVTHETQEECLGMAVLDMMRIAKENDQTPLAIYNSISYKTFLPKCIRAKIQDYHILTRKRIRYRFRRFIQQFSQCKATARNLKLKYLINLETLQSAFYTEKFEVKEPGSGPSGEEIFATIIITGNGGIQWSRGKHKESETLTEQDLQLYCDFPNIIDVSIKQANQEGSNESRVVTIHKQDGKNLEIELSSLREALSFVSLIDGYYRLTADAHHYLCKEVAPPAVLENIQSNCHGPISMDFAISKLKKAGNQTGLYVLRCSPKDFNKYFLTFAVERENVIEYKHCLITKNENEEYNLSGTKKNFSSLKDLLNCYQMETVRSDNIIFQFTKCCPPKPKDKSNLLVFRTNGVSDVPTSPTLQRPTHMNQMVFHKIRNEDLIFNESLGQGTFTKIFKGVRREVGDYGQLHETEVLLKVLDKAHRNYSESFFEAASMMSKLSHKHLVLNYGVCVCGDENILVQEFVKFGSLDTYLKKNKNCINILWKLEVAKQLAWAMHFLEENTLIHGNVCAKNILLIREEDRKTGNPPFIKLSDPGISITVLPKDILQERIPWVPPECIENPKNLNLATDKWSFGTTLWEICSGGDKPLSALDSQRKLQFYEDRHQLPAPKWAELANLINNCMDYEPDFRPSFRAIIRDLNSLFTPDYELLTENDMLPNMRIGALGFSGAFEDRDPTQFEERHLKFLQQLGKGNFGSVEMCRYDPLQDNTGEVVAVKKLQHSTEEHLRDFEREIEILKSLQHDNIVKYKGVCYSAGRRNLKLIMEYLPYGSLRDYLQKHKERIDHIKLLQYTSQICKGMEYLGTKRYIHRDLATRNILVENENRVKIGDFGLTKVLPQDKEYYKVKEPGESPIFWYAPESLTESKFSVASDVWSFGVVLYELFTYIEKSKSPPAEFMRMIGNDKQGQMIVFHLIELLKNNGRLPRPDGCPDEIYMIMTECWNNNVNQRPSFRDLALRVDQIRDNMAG

Homo sapiens = organism: Homo sapiens; assay: Selectivity index, ratio of IC50 for human JAK2 to IC50 for human JAK1
Procedure, shortened: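 Kinase activity assays run as a commercial service at Km ATP; IC50 values fitted from concentration-response data; ratio of JAK2 to JAK1 IC50.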

[3] = target: T1, Tyrosine-protein kinase JAK1; assay: Inhibition of human JAK1 at 1 uM using GEEPLYWSFPAKKK as substrate after 40 mins in presence of [gamma-33P-ATP] by scintillation counting method relative to control

T1 sequence (P23458 whole entry): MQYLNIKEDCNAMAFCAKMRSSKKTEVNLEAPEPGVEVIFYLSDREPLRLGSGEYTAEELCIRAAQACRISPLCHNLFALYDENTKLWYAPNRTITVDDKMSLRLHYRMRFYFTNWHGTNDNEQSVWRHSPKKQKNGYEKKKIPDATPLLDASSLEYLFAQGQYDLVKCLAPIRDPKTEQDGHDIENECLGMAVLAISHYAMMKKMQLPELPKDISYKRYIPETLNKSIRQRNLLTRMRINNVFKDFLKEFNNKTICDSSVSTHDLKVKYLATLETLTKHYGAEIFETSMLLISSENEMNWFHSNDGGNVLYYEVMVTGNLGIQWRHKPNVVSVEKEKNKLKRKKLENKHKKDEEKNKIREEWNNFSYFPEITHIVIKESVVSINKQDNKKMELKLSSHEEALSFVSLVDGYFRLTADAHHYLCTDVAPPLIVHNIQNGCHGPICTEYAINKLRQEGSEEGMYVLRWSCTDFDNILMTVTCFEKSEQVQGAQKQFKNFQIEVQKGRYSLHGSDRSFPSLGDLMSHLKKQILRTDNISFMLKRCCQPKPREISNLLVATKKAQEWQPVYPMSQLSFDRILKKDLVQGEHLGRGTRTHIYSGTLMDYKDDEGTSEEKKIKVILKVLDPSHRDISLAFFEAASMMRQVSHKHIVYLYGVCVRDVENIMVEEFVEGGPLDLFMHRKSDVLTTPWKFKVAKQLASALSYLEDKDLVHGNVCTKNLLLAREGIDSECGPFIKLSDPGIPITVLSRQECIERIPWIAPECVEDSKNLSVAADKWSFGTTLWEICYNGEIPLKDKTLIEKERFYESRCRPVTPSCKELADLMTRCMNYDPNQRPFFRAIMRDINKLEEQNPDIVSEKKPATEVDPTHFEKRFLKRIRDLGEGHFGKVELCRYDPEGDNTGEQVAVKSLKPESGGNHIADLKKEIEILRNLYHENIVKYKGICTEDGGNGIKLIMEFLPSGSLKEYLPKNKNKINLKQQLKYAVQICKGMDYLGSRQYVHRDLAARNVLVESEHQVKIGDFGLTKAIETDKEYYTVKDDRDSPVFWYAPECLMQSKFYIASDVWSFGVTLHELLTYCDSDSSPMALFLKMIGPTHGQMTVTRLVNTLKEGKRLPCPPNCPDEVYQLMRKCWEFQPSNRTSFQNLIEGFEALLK

| IC50 [1] | IC50 [2] | Ratio IC50 (Homo sapiens) | inhibition [3] | SMILES |
| --- | --- | --- | --- | --- |
| 20 nM | 160 nM | 8 |  | CN(c1ncnc2[nH]ccc12)[C@H]1CN(C(=S)CC#N)CC12CC2 |
| 16 nM | 1400 nM | 88 |  | CN(c1ncnc2[nH]ccc12)[C@H]1CN(S(=O)(=O)c2ccc(C(F)(F)F)cc2)CC12CC2 |
| 120 nM | 98000 nM | 820 |  | CN(c1ncnc2[nH]ccc12)[C@H]1CN(Cc2ccccc2)CC12CC2 |
| 23 nM | 1000 nM | 43 |  | CN(c1ncnc2[nH]ccc12)[C@H]1CN(C(=O)Nc2ccc(F)cc2)CC12CC2 |
| 520 nM | 16000 nM | 31 |  | CC(=O)NCC(=O)N1C[C@H](N(C)c2ncnc3[nH]ccc23)C2(CC2)C1 |
| 53 nM | 930 nM | 18 |  | CN(c1ncnc2[nH]ccc12)[C@H]1CN(C(=O)c2ccco2)CC12CC2 |
| 12 nM | 420 nM | 35 |  | CN(c1ncnc2[nH]ccc12)[C@H]1CN(C(=O)Nc2ccccc2)CC12CC2 |
| 1500 nM | 9100 nM | 6.1 |  | CN(c1ncnc2[nH]ccc12)[C@H]1CN(C(=O)Nc2ccccc2-c2ccccc2)CC12CC2 |
| 9.3 nM | 180 nM | 19 |  | COc1ccc(S(=O)(=O)N2C[C@H](N(C)c3ncnc4[nH]ccc34)C3(CC3)C2)cc1 |
| 77 nM | 1100 nM | 14 |  | CC(C)CC(=O)N1C[C@H](N(C)c2ncnc3[nH]ccc23)C2(CC2)C1 |
| 190 nM | 4500 nM | 24 |  | CN(c1ncnc2[nH]ccc12)[C@H]1CN(C(=O)c2ccc(C#N)cc2)CC12CC2 |
| 6.9 nM | 36 nM | 5.2 |  | CCCS(=O)(=O)N1C[C@H](N(C)c2ncnc3[nH]ccc23)C2(CC2)C1 |
| 100 nM | 7400 nM | 74 |  | CN(c1ncnc2[nH]ccc12)[C@H]1CN(C(=O)c2cccc(C#N)c2)CC12CC2 |
| 2.8 nM | 8.4 nM | 3 |  | CN(c1ncnc2[nH]ccc12)[C@H]1CN(S(=O)(=O)c2cccc(F)c2)CC12CC2 |
| 120 nM | 4700 nM | 39 |  | CN(c1ncnc2[nH]ccc12)[C@H]1CN(C(=O)Nc2ccc(Cl)cc2Cl)CC12CC2 |
|  |  |  | 99% | CN(c1ncnc2[nH]ccc12)[C@@H]1CCCN(C(=O)CC#N)C1 |
| 140 nM | 6500 nM | 46 |  | CN(c1ncnc2[nH]ccc12)[C@H]1CN(C(=O)c2ccncc2)CC12CC2 |
| 670 nM | 13000 nM | 19 |  | CNC(=O)CC(=O)N1C[C@H](N(C)c2ncnc3[nH]ccc23)C2(CC2)C1 |
| 31 nM | 260 nM | 8.4 |  | CN(c1ncnc2[nH]ccc12)[C@H]1CN(S(=O)(=O)N2CCOCC2)CC12CC2 |
| 75 nM | 2800 nM | 37 |  | CCCCNC(=O)N1C[C@H](N(C)c2ncnc3[nH]ccc23)C2(CC2)C1 |
| 17 nM | 150 nM | 8.8 |  | CN(c1ncnc2[nH]ccc12)[C@H]1CN(S(=O)(=O)c2ccc3ccccc3c2)CC12CC2 |
| 20 nM | 130 nM | 6.5 |  | CC(C)S(=O)(=O)N1C[C@H](N(C)c2ncnc3[nH]ccc23)C2(CC2)C1 |

More lines, now with the values behind:

| SMILES | IC50 [1] | IC50 [2] | Ratio IC50 (Homo sapiens) | inhibition [3] |
| --- | --- | --- | --- | --- |
| CN(c1ncnc2[nH]ccc12)[C@H]1CN(S(=O)(=O)c2ccccc2F)CC12CC2 | 13 nM | 97 nM | 7.5 |  |
| CN(c1ncnc2[nH]ccc12)[C@H]1CN(C(=O)c2ccccc2)CC12CC2 | 150 nM | 6300 nM | 42 |  |
| CN(c1ncnc2[nH]ccc12)[C@H]1CN(C(=O)CN=[N+]=[N-])CC12CC2 | 21 nM | 250 nM | 12 |  |
| CN(c1ncnc2[nH]ccc12)[C@H]1CN(S(=O)(=O)c2ccccc2C#N)CC12CC2 | 50 nM | 480 nM | 9.6 |  |
| CC(=O)N1CCC(C(=O)N2C[C@H](N(C)c3ncnc4[nH]ccc34)C3(CC3)C2)CC1 | 180 nM | 2500 nM | 14 |  |
| CN(c1ncnc2[nH]ccc12)[C@H]1CN(S(=O)(=O)N2CCCCC2)CC12CC2 | 15 nM | 150 nM | 10 |  |
| CN(c1ncnc2[nH]ccc12)[C@H]1CN(C(=O)Nc2cccc(Cl)c2Cl)CC12CC2 | 74 nM | 1300 nM | 18 |  |
| CCN1C[C@H](N(C)c2ncnc3[nH]ccc23)C2(CC2)C1 | 1400 nM | 30000 nM | 21 |  |
| CN(c1ncnc2[nH]ccc12)C1CCN(C(=O)CC#N)CC1 |  |  |  | 49% |
| CC(C)COC(=O)N1C[C@H](N(C)c2ncnc3[nH]ccc23)C2(CC2)C1 | 34 nM | 1200 nM | 35 |  |
| CN(c1ncnc2[nH]ccc12)[C@H]1CN(S(=O)(=O)c2ccc(C#N)cc2)CC12CC2 | 9.8 nM | 1100 nM | 110 |  |
| CN(c1ncnc2[nH]ccc12)[C@H]1CN(S(=O)(=O)c2ccccc2[N+](=O)[O-])CC12CC2 | 26 nM | 470 nM | 18 |  |
| CN(c1ncnc2[nH]ccc12)[C@H]1CN(C(=O)NC2CCCCC2)CC12CC2 | 69 nM | 4400 nM | 64 |  |
| CN(c1ncnc2[nH]ccc12)[C@H]1CN(C(=O)C2CC2)CC12CC2 | 170 nM | 1200 nM | 7.1 |  |
| CCCCN1C[C@H](N(C)c2ncnc3[nH]ccc23)C2(CC2)C1 | 230 nM | 15000 nM | 65 |  |
| Cc1ccc(NC(=O)N2C[C@H](N(C)c3ncnc4[nH]ccc34)C3(CC3)C2)cc1Cl | 85 nM | 1300 nM | 15 |  |

| SMILES | IC50 [1] | IC50 [2] | Ratio IC50 (Homo sapiens) | inhibition [3] |
| --- | --- | --- | --- | --- |
| CN(c1ncnc2[nH]ccc12)[C@H]1CN(S(=O)(=O)c2ccc(F)cc2)CC12CC2 | 9.4 nM | 50 nM | 5.3 |  |
| CN(c1ncnc2[nH]ccc12)[C@H]1CN(C(=O)c2cccc(C(F)(F)F)c2)CC12CC2 | 420 nM | 11000 nM | 26 |  |
| Cc1cccc(S(=O)(=O)N2C[C@H](N(C)c3ncnc4[nH]ccc34)C3(CC3)C2)c1 | 12 nM | 66 nM | 5.5 |  |
| CC(C)C(=O)N1C[C@H](N(C)c2ncnc3[nH]ccc23)C2(CC2)C1 | 170 nM | 2800 nM | 16 |  |
| CN(c1ncnc2[nH]ccc12)[C@H]1CN(C(=O)c2cccnc2)CC12CC2 | 160 nM | 7800 nM | 49 |  |
| CN(c1ncnc2[nH]ccc12)[C@H]1CN(S(=O)(=O)c2ccc([N+](=O)[O-])cc2)CC12CC2 | 6.3 nM | 30 nM | 4.8 |  |
| N#CCC(=O)N1C[C@H]2CCCN(c3ncnc4[nH]ccc34)[C@H]2C1 |  |  |  | 54% |
| N#CCC(=O)N1CCCC(COc2ncnc3[nH]ccc23)C1 (stereo not given) |  |  |  | 30% |
| CN(c1ncnc2[nH]ccc12)[C@H]1CN(C(=O)c2ccccc2C(F)(F)F)CC12CC2 | 500 nM | 9100 nM | 18 |  |
| CN(c1ncnc2[nH]ccc12)[C@H]1CN(C(=O)Nc2cc(Cl)ccc2Cl)CC12CC2 | 54 nM | 2800 nM | 52 |  |
| CN(c1ncnc2[nH]ccc12)[C@H]1CN(S(=O)(=O)c2ccccc2)CC12CC2 | 9 nM | 51 nM | 5.7 |  |
| CN(c1ncnc2[nH]ccc12)C1CN(C(=O)CC#N)CC12CC2 (racemic) |  |  |  | 95% |
| CN(c1ncnc2[nH]ccc12)[C@H]1CN(C(=S)Nc2cc(C(F)(F)F)cc(C(F)(F)F)c2)CC12CC2 | 470 nM | 11000 nM | 23 |  |
| CN(c1ncnc2[nH]ccc12)[C@H]1CN(C(=O)Nc2ccc(Cl)c(Cl)c2)CC12CC2 | 40 nM | 1300 nM | 33 |  |
| CN(c1ncnc2[nH]ccc12)[C@H]1CN(S(=O)(=O)c2cccc([N+](=O)[O-])c2)CC12CC2 | 1.4 nM | 5.5 nM | 3.9 |  |
| N#CCC(=O)N1CCC(Oc2ncnc3[nH]ccc23)CC1 |  |  |  | 35% |
